Measured values published in PubChem BioAssay.
The source made the active and inactive calls.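 Rule for the calls, unless noted: active = inhibition at or above 50% at 10 µM; inactive = inhibition below 50%.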

What was measured:
[1] = inhibitors of TNFa-induced NFkB p65 translocation, primary screen, imaging, HUVEC, MLSMR starter and 10KST1 sets (AID 438;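 active = inhibition above 20% together with a positive visual image hit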;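 note: compound added about 3h40 before a 20 min TNFalpha stimulation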;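 for inhibition: signal is the nuclear over cytoplasmic p65 intensity ratio per well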); conditions: HUVEC TNFa-induced p65 nuclear translocation; cell count: measured here: nuclei count (cytotoxicity indicator), at 2.08 µM; inhibition: at 2 µM, stronger effect = higher value, 0% TNFa-plus-vehicle, 100% no-TNFa wells
[2] = reduction of polyQ htt aggregates in cells – imaging, exon1htt(103Q)mCFP cells, high-content imaging, primary screen (AID 483;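 active = visual image review flags a hit and inhibition of aggregation exceeds 20%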;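 note: compound exposure lasted 3 days before fixation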;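 for nuclei count: percent of the per-plate median nuclei count of sample wells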); conditions: exon1htt(103Q)mCFP cell line, aggregate imaging, at 2 µM; inhibition of aggregation: stronger effect = higher value; nuclei count: measured here: cell count, toxicity
[3] = endothelial E-selectin expression blockers – imaging, HUVEC, immunofluorescence, MLSMR starter and 10KST1 sets, primary screen (AID 487;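 active = visually confirmed hit in the image check and inhibition above 20%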;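 for inhibition: signal is fraction of cell area covered by stained E-selectin grains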;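 for nuclei count: 100% = median nuclei count of all wells on the same plate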); conditions: HUVEC TNFalpha-induced E-selectin immunofluorescence imaging, at 2 µM; inhibition: stronger effect = higher value; nuclei count: measured here: cell number, toxicity
[4] = biological target: Voltage-gated potassium channel subunit beta-2 (Rattus norvegicus) (UniProt P62483); assay: inhibitors of rat Kvbeta2 reductase activity – biochemical, NADPH fluorescence, primary screen (AID 622;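 active = fluorescence slope higher than the sample average by over 3 SD, cut at about -0.22 in these data, passing the limit was not always enough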;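 note: slope of raw intensity against log time taken from 70 to 1610 s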); conditions: recombinant KvBeta, 4-cyanobenzaldehyde reduction, at 10 µM, stronger effect = higher value
[5] = biological target: Voltage-gated potassium channel subunit beta-2 (Rattus norvegicus) (UniProt P62483); assay: enhancers of rat Kvbeta2 NADPH turnover – biochemical, NADPH fluorescence, primary screen (AID 623;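 active = NADPH fluorescence slope more negative than the mean of all samples by about 3 SD, 99.7% confidence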;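 note: fluorescence intensity change per second fitted from 20 to 320 s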); conditions: Recombinant KvBeta, NADPH fluorescence decrease slope, 10 min; at 10 µM; stronger effect = lower value
[6] = biological target: Muscarinic acetylcholine receptor M4 (Homo sapiens) (UniProt P08173); assay: M4-linked GIRK flux change, two-sided – cell-based, HEK293 M4/GIRK, thallium flux, BTC-AM, M4 allosteric agonist project, primary screen (AID 625;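 active = fluorescence slope after compound addition differing from the mean of all tested samples at 99.7% confidence, mostly higher but some lower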;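 note: thallium influx through GIRK channels coupled to M4 in HEK293 cells with BTC-AM dye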); conditions: at 10 µM, actives lie on both sides
In short: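 Material – HEK293 cells with M4 receptor and GIRK channels · Buffer or medium – pH 7.3 thallium assay buffer · Doses – one dose, 10 µM final · Timing – cells overnight at 37 °C, BTC-AM loading 1 h, reads 2 min total · Measured by – kinetic fluorescence with BTC-AM dye · Controls – carbachol and DMSO controls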

[7] = blockers of RIG-like receptor reporter activation – cell-based, Sendai virus stimulus, luciferase, 10K MLSCN set, TLR/RLR signaling modifier project, primary screen (AID 602276); conditions: HEK293 RL24 IRF3 luciferase reporter, at 10 µM, stronger effect = higher value;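 note: firefly luciferase from ISG56 promoter only with Renilla not read in this screen; 0% = Sendai virus plus DMSO and 100% = medium plus DMSO without virus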
[8] = TLR3 IRF3 reporter activation blockers – cell-based, poly I:C stimulus, luciferase, 10K MLSCN set, primary screen (AID 602277;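 active = inhibition of the reporter signal at or above 50%; inactive = inhibition below 50%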); conditions: HEK293-TLR3 RL24 IRF3 luciferase reporter, at 10 µM, stronger effect = higher value

Voltage-gated potassium channel subunit beta-2 (Rattus norvegicus), sequence (P62483 whole entry, looked up): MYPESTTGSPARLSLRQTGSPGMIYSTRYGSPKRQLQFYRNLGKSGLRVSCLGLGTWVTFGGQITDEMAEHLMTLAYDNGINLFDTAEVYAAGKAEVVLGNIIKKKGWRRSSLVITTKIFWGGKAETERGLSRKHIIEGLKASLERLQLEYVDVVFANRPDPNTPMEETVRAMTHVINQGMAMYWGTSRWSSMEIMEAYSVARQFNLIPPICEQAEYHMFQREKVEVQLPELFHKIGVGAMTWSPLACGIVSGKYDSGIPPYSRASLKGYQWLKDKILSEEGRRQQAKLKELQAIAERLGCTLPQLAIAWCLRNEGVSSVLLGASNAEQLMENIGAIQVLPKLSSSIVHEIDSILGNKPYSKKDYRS
Muscarinic acetylcholine receptor M4 (Homo sapiens), sequence (P08173 whole entry, looked up): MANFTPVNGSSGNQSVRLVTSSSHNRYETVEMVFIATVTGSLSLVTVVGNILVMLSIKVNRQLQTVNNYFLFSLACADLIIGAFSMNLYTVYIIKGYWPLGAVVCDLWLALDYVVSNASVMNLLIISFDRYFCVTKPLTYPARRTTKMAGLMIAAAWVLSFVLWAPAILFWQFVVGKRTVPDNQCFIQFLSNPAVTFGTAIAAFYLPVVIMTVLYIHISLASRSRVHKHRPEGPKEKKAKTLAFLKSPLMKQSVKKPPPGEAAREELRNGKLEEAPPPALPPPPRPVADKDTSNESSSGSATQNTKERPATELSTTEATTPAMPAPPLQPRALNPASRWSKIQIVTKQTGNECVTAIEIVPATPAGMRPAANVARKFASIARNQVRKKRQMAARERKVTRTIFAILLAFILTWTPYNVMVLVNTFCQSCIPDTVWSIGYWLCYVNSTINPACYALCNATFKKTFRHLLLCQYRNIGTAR

Row | SMILES | cell count [1] | inhibition [1] | inhibition of aggregation [2] | nuclei count [2] [%] | inhibition [3] | nuclei count [3] [%] | fluorescence slope [4] | NADPH fluorescence slope [5] | fluorescence slope [6] | inhibition [7] | inhibition [8]
1 | COc1ccc(CCN2C(=O)C3C4C=CC(C4)C3C2=O)cc1OC (centres undefined) | 493 | -3.8% (inactive) | 2.1% (inactive) | 105 | -4.2% (inactive) | 99.7 | -0.451 (inactive) | -4e-05 (inactive) | 0.00653 (inactive) | 10.2% (inactive) | 12.7% (inactive)
2 | COc1cc(S(=O)(=O)N2CCOCC2)ccc1NC(=O)COC(=O)c1ccccn1 | 621 | 11.9% (inactive) | -7.1% (inactive) | 126 | -45.4% (inactive) | 101 | -0.542 (inactive) | -2.5e-05 (inactive) | 0.00554 (inactive) | 11.7% (inactive) | 20.5% (inactive)
3 | CCCCN(CCCC)C(=O)CN(C)S(=O)(=O)c1ccc2c(c1)n(C)c(=O)c(=O)n2C | 354 | -5.1% (inactive) | -10.5% (inactive) | 88.3 | -75.3% (inactive) | 121 | -0.466 (inactive) | -4.4e-06 (inactive) | 0.00642 (inactive) | 11.1% (inactive) | 22.5% (inactive)
4 | COc1cccc(C(=O)Nc2cc(NC(=O)c3ccco3)ccc2OC)c1 | 406 | 10.9% (inactive) | 24.4% (inactive) | 88.1 | 17.3% (inactive) | 98.6 | -0.572 (inactive) | -3.4e-05 (inactive) | 0.00583 (inactive) | 19.4% (inactive) | 4.19% (inactive)
5 | CC(C)(C)OC(=O)N1CCC(C(=O)N2CCCCCC2)CC1 | 383 | 4.6% (inactive) | 0.1% (inactive) | 90 | -36.8% (inactive) | 97 | -0.529 (inactive) | -8e-05 (inactive) | 0.00575 (inactive) | 7.78% (inactive) | 11.9% (inactive)
6 | O=C(C1CCN(S(=O)(=O)c2cccnc2)CC1)N1CCN(c2ccc(Cl)cc2)CC1 | 447 | -1.6% (inactive) | 11.5% (inactive) | 109 | -26.1% (inactive) | 100 | -0.447 (inactive) | 3.3e-05 (inactive) | 0.00572 (inactive) | 7.3% (inactive) | -25.5% (inactive)
7 | Cc1cc(C)nc(N2CCCC(C(=O)Nc3nc4ccc(S(C)(=O)=O)cc4s3)C2)n1 (centres undefined) | 599 | 1.8% (inactive) | 2.6% (inactive) | 117 | 6.8% (inactive) | 107 | -0.459 (inactive) | 9.7e-05 (inactive) | 0.00564 (inactive) | 12% (inactive) | 11.5% (inactive)
8 | CCCOc1ccc(N2C(=O)CC(NCCCN3CCC(C(N)=O)CC3)C2=O)cc1 (centres undefined) | 322 | -0.7% (inactive) | 9.6% (inactive) | 121 | -32% (inactive) | 110 | -0.429 (inactive) | -4.4e-05 (inactive) | 0.00445 (inactive) | 19.4% (inactive) | 19.7% (inactive)
9 | COc1ccc(OC)c(S(=O)(=O)NCCO)c1 | 217 | -7.9% (inactive) | 11% (inactive) | 112 | 33.4% (inactive) | 102 | -0.567 (inactive) | -2.1e-05 (inactive) | 0.00652 (inactive) | 16% (inactive) | 24.6% (inactive)
10 | CCOC(=O)C1CCCN(C(=O)c2cccs2)C1 (centres undefined) | 330 | 3.3% (inactive) | 13.3% (inactive) | 110 | 22% (inactive) | 104 | -0.456 (inactive) | -5e-05 (inactive) | 0.0055 (inactive) | 12.8% (inactive) | 3.43% (inactive)
11 | CC(C)CNC(=O)C1C2C=CC(C2)C1C(=O)O (centres undefined) | 456 | -2.9% (inactive) | -8.2% (inactive) | 98.4 | -33.7% (inactive) | 128 | -0.535 (inactive) | -4e-05 (inactive) | 0.00535 (inactive) | 13.4% (inactive) | 20.4% (inactive)
12 | CCN(C(=O)c1c(-c2ccccc2)noc1C)c1ccccc1 | 600 | 1% (inactive) | 1.1% (inactive) | 106 | -39.7% (inactive) | 95.6 | -0.534 (inactive) | -1.1e-05 (inactive) | 0.00432 (inactive) | 22.5% (inactive) | 22.7% (inactive)
13 | C[C@H](NC(=O)OC(C)(C)C)C(=O)NCC1CCC(C(=O)O)CC1 (some centres undefined) | 376 | -1.1% (inactive) | 4% (inactive) | 103 | -23.6% (inactive) | 101 | -0.536 (inactive) | 1.9e-05 (inactive) | 0.00501 (inactive) | 16.6% (inactive) | 21.3% (inactive)
14 | Cc1oc2c(CN3CCCC3)c(O)ccc2c(=O)c1-c1ccccc1 | 243 | 3.8% (inactive) | 6.5% (inactive) | 96.3 | -46% (inactive) | 97.7 | -0.0276 (active) | 8.9e-06 (inactive) | 0.00581 (inactive) | 14% (inactive) | 24.5% (inactive)
